Source: ChEMBL document CHEMBL2040707, “Fluorinated amino-derivatives of the sesquiterpene lactone, parthenolide, as (19)f NMR probes in deuterium-free environments” (2011)

Test system: HL-60
Experiment: Antiproliferative activity against human HL60 cells after 72 hrs by MTT assay
Type: functional
Settings: HL-60, 72 h
Method in brief: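 HL-60 cells from ATCC grown in phenol red-free RPMI-1640 with 10% FBS at 37 °C, 5% CO2. Seeded 5,000 cells/well, treated at ten concentrations in quadruplicate (final 0.5% DMSO; vehicle control 0.5% DMSO). After 72 h, MTT (2.5 mg/mL solution) added for 4 h, formazan dissolved in acidic isopropanol/Triton for 16 h, A570 read. GI50 set relative to a Day 0 density plate; 95% CI given.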

Row | SMILES | GI50 [µM] | TGI [µM] | LC50 (concentration killing 50% of cells) [µM]
1 | C=C1C(=O)O[C@@H]2C3O[C@]3(C)CC/C=C(\C)CC[C@@H]12 (stereo partly specified) | 0.52 | 1.36 | 
2 | C/C1=C/CC[C@@]2(C)O[C@@H]2[C@H]2OC(=O)[C@@H](CN3CC[C@H](F)C3)[C@@H]2CC1 | 24.7 | 46.2 | 
3 | C/C1=C/CC[C@@]2(C)O[C@@H]2[C@H]2OC(=O)[C@@H](CN3CC[C@@H](F)C3)[C@@H]2CC1 | 0.58 | 1.18 | 1.66
4 | C/C1=C\CC[C@@]2(C)O[C@@H]2[C@H]2OC(=O)[C@@H](CN3CCC(F)(F)CC3)[C@@H]2CC1 | 0.69 | 5.58 | 17.7
5 | C/C1=C/CC[C@@]2(C)O[C@@H]2[C@H]2OC(=O)[C@@H](CN3CCCC3)[C@@H]2CC1 | 0.75 | 1.74 | 2.54
6 | C/C1=C/CC[C@@]2(C)O[C@@H]2[C@H]2OC(=O)[C@@H](CN3CCC(F)(F)C3)[C@@H]2CC1 | 8.32 | 18.3 | 23.8
7 | C/C1=C/CC[C@@]2(C)O[C@@H]2[C@H]2OC(=O)[C@@H](CN3CCC(F)CC3)[C@@H]2CC1 | 1.77 | 5.7 | 8.07
8 | C/C1=C/CC[C@@]2(C)O[C@@H]2[C@H]2OC(=O)[C@@H](CN3CCC(C(F)(F)F)CC3)[C@@H]2CC1 | 1 | 2.14 | 3.11
9 | C/C1=C/CC[C@@]2(C)O[C@@H]2[C@H]2OC(=O)[C@@H](CN3CCCC(C(F)(F)F)C3)[C@@H]2CC1 (stereo partly specified) | 1.69 | 7.29 | 21.3
10 | C/C1=C/CC[C@@]2(C)O[C@@H]2[C@H]2OC(=O)[C@@H](CN3CCCC(F)(F)C3)[C@@H]2CC1 | 16.9 |  | 
11 | C/C1=C/CC[C@@]2(C)O[C@@H]2[C@H]2OC(=O)[C@@H](CN3CCCCC3)[C@@H]2CC1 | 0.84 | 3.99 | 10.1
12 | C/C1=C/CC[C@@]2(C)O[C@@H]2[C@H]2OC(=O)[C@@H](CN3CCCC(F)C3)[C@@H]2CC1 (stereo partly specified) | 1.13 | 12.2 | 
